Screening data as filed in PubChem BioAssay.
Only some compounds are listed: those with a hit (about 1.7% of all), similar ones and a draw of the others.
DNMT1 block: blocks human DNA methyltransferase DNMT1; inhibition (reported as % activation of signal), % at 10 µM; DNMT1 molecular beacon, Hinp1I cleavage, fluorescence; AID 588458; P26358; 360,000 compounds, 0.83% hits; in the data active = inhibition above about 50%
Scp-1 inhibitor: Scp-1 (human) phosphatase inhibition | Q9GZU7 | Recombinant Scp1, phosphopeptide, malachite green phosphate absorbance | inhibition, % at 20 µM | 340,000 compounds, 0.88% hits;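 active = inhibition above about 50% at 20 µM, limit read from the data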;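 note: plate controls were DMSO wells with enzyme for no effect and wells lacking enzyme for full effect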
Target sequence (Q9GZU7 76-261 limits assumed): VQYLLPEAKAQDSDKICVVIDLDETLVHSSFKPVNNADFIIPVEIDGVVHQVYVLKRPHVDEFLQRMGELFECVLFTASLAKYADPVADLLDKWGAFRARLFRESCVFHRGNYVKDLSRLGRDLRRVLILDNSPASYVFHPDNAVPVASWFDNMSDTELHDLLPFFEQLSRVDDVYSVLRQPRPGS
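Incubation: 45 min enzyme reaction at room temperature / System: truncated SCP-1 phosphatase (76-261aa) / Reagent: Phospho 17-mer peptide substrate / Buffer or medium: Acidic Tris acetate buffer with magnesium and detergent / Signal: absorbance at 630 nm / Doses: one concentration, 20 µM, with 1.0% DMSO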
SUMO1 PPI mod: SUMO1-SIM interaction modulation | P63165 | SUMO1 binding to a labelled peptide, TR-FRET, 1 h | inhibition, % at 20 µM | 360,000 compounds, 0.33% hits | AID 602429; in the data active = inhibition above about 37%
Target sequence (P63165 whole entry, looked up): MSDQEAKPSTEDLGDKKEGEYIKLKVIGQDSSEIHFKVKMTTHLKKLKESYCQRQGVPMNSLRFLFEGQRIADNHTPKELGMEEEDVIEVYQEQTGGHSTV
LMPTP inh: blocks human LMPTP phosphatase | P24666 | recombinant LMPTP-A, OMFP fluorogenic substrate, fluorescence intensity | inhibition, % at 20 µM | 360,000 compounds, 0.22% hits;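 active = compounds that cut the enzyme signal by at least half of the control window in the single-dose screen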;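 note: plate controls were DMSO wells with enzyme plus substrate for no effect and substrate without enzyme for full effect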
Target sequence (P24666 whole entry, looked up): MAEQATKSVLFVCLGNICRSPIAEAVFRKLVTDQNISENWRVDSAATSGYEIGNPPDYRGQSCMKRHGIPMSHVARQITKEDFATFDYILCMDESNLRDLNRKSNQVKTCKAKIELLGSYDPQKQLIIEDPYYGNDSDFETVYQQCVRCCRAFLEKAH
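Assay system: LMPTP-A, protein tyrosine phosphatase of low molecular weight / Medium: pH 6.0 Bis-Tris buffer with DTT and Triton X-100 / Schedule: 50 min enzyme reaction at room temperature, protected from light / Measured by: endpoint fluorescence intensity from OMFP dephosphorylation / Read-out basis: % inhibition relative to no-enzyme and uninhibited control wells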
STEP block: STEP (human) phosphatase inhibition; recombinant STEP, OMFP fluorogenic substrate, fluorescence; inhibition, % at 20 µM; AID 588621; 360,000 compounds, 0.25% hits; P54829;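 active = inhibition at 20 µM, scaled per plate between control wells, above about 37%, limit read from the data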;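 note: 0% = DMSO with enzyme and substrate and 100% = substrate only without enzyme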
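Measure: Control-normalized % inhibition with plate pattern correction | Test system: STEP phosphatase, cell-free reaction | Medium: pH 6.0 Bis-Tris with DTT and Tween 20 | Technique: Fluorescence, 480/540 nm | Times: Reaction 20 min, ambient temperature | Doses: Single compound dose of 20 µM, 1% DMSO final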
Scp1 confirm: confirmation of human Scp-1 phosphatase inhibitors | shares compounds with Scp-1 inhibitor | recombinant SCP-1 catalytic domain, phosphate release, malachite green absorbance | inhibition, % at 20 µM | 2,500 compounds, 61% hits | AID 540281;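 note: plate controls were DMSO with enzyme for no effect and buffer wells lacking enzyme for full effect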
MG interference: interferes with malachite green readout, flagging false Scp-1 hits | 2,500 tested, under 10 active | shares compounds with Scp-1 inhibitor | apparent inhibition (interference), % at 20 µM | AID 540313 | Colorimetric interference counterscreen, malachite green absorbance 630 nm;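 note: compounds added after enzyme reaction finished so only phosphate colour detection is probed; plate controls were DMSO wells with completed Scp-1 reaction for no effect and substrate wells lacking enzyme for full effect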
Scp-1 Tm shift: binds human Scp-1, shifting its melting temperature. shares compounds with Scp-1 inhibitor. Recombinant SCP1, Sypro Orange thermal shift Tm. thermal shift relative to vanadate control, % at 40 µM. 1,500 compounds, 25% hits. AID 540329;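 active = substances whose mean melting-temperature shift, as a percentage of the reference inhibitor's shift, reaches about 5.3%, limit read from the data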;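 note: 0% = Tm of DMSO wells and 100% = Tm with sodium orthovanadate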
The depositor's hits bear a star; . = no result given.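 Rule for the calls, unless noted: active = inhibition of at least 30% at 20 µM; inactive = the rest.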

SMILES	DNMT1 block	Scp-1 inhibitor	SUMO1 PPI mod	LMPTP inh	STEP block	Scp1 confirm	MG interference	Scp-1 Tm shift
CCc1ccccc1NC(=O)c1cccc(NC(=O)/C=C/c2ccco2)c1	-21.3	-23.8	-7.0	-1.0	1.4	.	.	.
Fc1cc(F)cc(-c2c(-c3ccccc3)ncc3ccc(F)cc23)c1	27.1	85.1*	6.9	4.2	0.3	38.4*	-12.6	-25.0
CCCCCCCCN1C(=O)[C@H](CC(=O)N2CCN(C(=O)c3ccco3)CC2)C[C@@]2(C(=O)OCC)CCCC=C12	.	.	2.2	2.5	.	.	.	.
CCS(=O)(=O)C1=NN2C(=N)/C(=C\c3ccc(OCCOc4cccc(OC)c4)c(OC)c3)C(=O)N=C2S1	0.1	67.1*	6.8	4.4	-0.8	65.1*	-15.6	11.2*
COc1ccc(C(=O)CC(=O)c2ccc(OC)cc2)cc1	-6.4	-18.6	0.8	2.7	3.9	.	.	.
Cc1nn(CC(=O)NCc2cccs2)c(=O)c2nn(-c3ccccc3)c(C)c12	-2.5	50.7*	-2.1	-2.2	-2.0	-18.4	-18.4	.
COc1ccc(CCNC(C(=O)Nc2cc(C)cc(C)c2)c2ccccc2)cc1 (stereo not drawn)	-2.9	54.1*	1.8	3.9	0.2	-9.0	-5.4	.
Nc1ccc2nc3c(=O)n(C4CCCCC4)c(=O)[nH]c3nc2c1	33.7	-9.0	-20.9	-1.7	-59.5	.	.	.
COc1ccc(C(=O)N2CCCC(CNC(=O)c3ccccc3Cl)C2)o1 (stereo not drawn)	-0.4	-13.3	5.5	-0.6	-3.6	.	.	.
Cc1c(/C=N\NC(=O)c2cccc(F)c2)cnn1C	3.6	-7.6	0.4	-1.7	1.8	.	.	.
Cn1ncc2c(=S)[nH]c(=S)[nH]c21	.	.	7.9	22.0	.	.	.	.
COc1ccc(C(=O)NCCc2c[nH]c3ccc(OC)cc23)cc1	-3.9	-18.9	5.7	-1.4	-0.4	.	.	.
Cn1c(SCC(=O)c2ccccc2)nnc1-c1cccs1	0.3	0.2	-6.7	-0.6	1.6	.	.	.
O=C(C[n+]1ccn(-c2ccccc2)c1)c1ccc([N+](=O)[O-])cc1	-7.0	-6.2	-40.0	-1.2	2.2	.	.	.
CC1(C(=O)NCC2CC2)Cc2c(-c3ccccc3)ccnc2O1 (stereo not drawn)	2.4	.	-1.7	-0.5	1.5	.	.	.
CC1CCN(S(=O)(=O)c2ccc(NC(=O)Cc3cccs3)cc2)CC1	25.1	77.3*	2.2	3.5	-0.4	59.9*	-25.5	5.8*
Oc1ccccc1C=Nc1cccc2ccccc12	-7.8	-9.4	0.0	-1.5	-1.0	.	.	.
CC(=O)Nc1ccc(S(=O)(=O)Nc2nc3ccccc3nc2Nc2cccc(O)c2)cc1	-3.5	-11.7	-5.2	0.3	-4.4	.	.	.
COc1ccc(C)cc1NC(=O)c1ccc2c(=O)n3c(nc2c1)CCCCC3	-1.4	56.4*	-1.5	1.4	-0.1	2.6	-0.8	.
COc1ccc(S(=O)(=O)NCCN2CCOCC2)c(C)c1C	0.2	80.6*	4.1	-2.9	1.4	-13.1	-12.3	.
CN(C)c1cccc(N=C2C=C(N3CCOCC3)CC(C)(C)C2)c1	-2.8	98.9*	-2.6	-2.1	-3.3	79.2*	-18.0	-10.4
Cc1cccc(Nc2nnc(SCC(=O)c3c(N)n(C4CC4)c(=O)[nH]c3=O)s2)c1	2.0	-3.3	1.1	2.1	-1.1	.	.	.
Cc1noc(C)c1NC(=O)N(C)C[C@H]1Oc2ccc(NS(=O)(=O)c3cn(C)cn3)cc2C(=O)N([C@H](C)CO)C[C@@H]1C	5.7	63.8*	1.9	-1.1	-0.1	3.0	-9.0	.
CCOc1ccccc1NC(=O)N1CCC(NC(=O)c2cccc(C)c2)CC1	40.2	99.3*	1.5	31.8	7.3	67.2*	-15.9	-14.8
CC(=C/C(=O)O)/C=C/c1ccc(Cl)o1	105.8*	60.6*	2.3	-1.1	9.3	53.8*	-15.1	1.0
SMILES	DNMT1 block	Scp-1 inhibitor	SUMO1 PPI mod	LMPTP inh	STEP block	Scp1 confirm	MG interference	Scp-1 Tm shift
CO/N=C(\C(=O)N[C@@H]1C(=O)N2C(C(=O)O)=C(COC(N)=O)CS[C@H]12)c1ccco1	34.5	69.7*	21.5	-0.5	6.7	67.2*	-10.1	8.0*
O=C(NCc1cccnc1)c1cc(C2CCCCN2S(=O)(=O)c2ccc(F)cc2F)on1 (stereo not drawn)	3.4	.	3.1	-2.2	3.6	.	.	.
Cc1ccc(/C=C/C(=O)N2CCC(Cc3ccccc3)CC2)cc1	8.7	-3.9	-5.9	4.9	3.0	.	.	.
O=c1cc(-c2ccccc2)oc2cc(O)ccc12	0.2	-10.0	-4.0	0.1	-2.7	.	.	.
CCc1cc(C(=O)OC)c(NC(=O)CCC(=O)O)s1	-1.8	62.2*	-0.2	-1.7	1.7	-10.2	-10.9	.
CCN1C(=O)[C@@H]2Cc3c([nH]c4ccccc34)C(c3cc(OC)c(OC)c(OC)c3)N2C1=S (stereo partly drawn)	-0.6	-7.7	-1.6	3.5	-14.5	.	.	.
COc1ccc(NS(=O)(=O)c2cccc(C(=O)NNC(=O)c3cccn3C)c2)cc1	28.9	62.6*	1.9	2.5	-1.7	64.8*	-9.5	6.8*
CCCCCCCCCCCCCCCC[n+]1ccccc1	-0.8	8.9	-8.6	-0.2	2.6	.	.	.
COC(=O)C1=CN(c2ccc3c(c2)OCO3)C(N)=C(C#N)C1c1ccccc1 (stereo not drawn)	.	.	-1.5	0.1	.	.	.	.
CC(=O)c1c(C)[nH]c(C(=O)COC(=O)c2ccc3c(=O)n4c(nc3c2)CCC4)c1C	-8.4	-1.2	27.5	0.1	2.0	.	.	.
CCNc1nc(NCC)n2c(SCC(=O)Nc3ccc(F)cc3)nnc2n1	55.2*	53.8*	11.0	-0.1	6.8	54.7*	-7.3	-19.8
COc1ccc(Cn2c(C3CCCCC3)nc3c(c(=O)c4ccccc4n3C)c2=O)cc1	.	87.2*	.	.	.	54.7*	-9.5	-29.0
CCOC(=O)c1c(C)[nH]c(C)c1C(=O)COC(=O)COc1ccc(Cl)c(C)c1	-0.2	-8.0	4.8	2.8	-0.6	.	.	.
Nc1cc([N+](=O)[O-])ccc1N1C(=O)CCCC1=O	15.9	63.5*	-7.8	1.8	3.9	49.1*	-8.2	-16.2
O=C(/C=C\Nc1ccc2c(c1)OCO2)c1ccc(Cl)s1	8.3	91.2*	-7.5	63.5*	2.1	74.9*	0.3	-0.1
COc1ccc(C(=O)Nc2ccc3c(c2)C(=O)c2ccccc2C3=O)cc1OC	56.7*	66.2*	20.7	4.8	54.7*	15.8	-7.6	.
Nc1ccc(S(=O)(=O)NCC(=O)OC2CCOC2=O)cc1[N+](=O)[O-] (stereo not drawn)	39.4	54.6*	-23.6	0.0	3.4	18.9	-15.8	.
O=C(NCCCO)c1cc([N+](=O)[O-])cc2c1C=Cc1ccccc1O2	-7.0	98.5*	-26.9	-1.9	-1.2	-3.2	-7.3	.
C/C=C/C=C/C(=O)N1CC2(CC(c3cccc(NC(=O)/C=C/C)c3)=NO2)C[C@@H]1C(N)=O (stereo partly drawn)	-0.1	56.0*	18.2	0.0	-2.2	7.2	-13.7	.
